Measured values taken from ChEMBL document CHEMBL1128243, “Three-dimensional quantitative structure-activity relationships of sulfonamide endothelin inhibitors” (J Med Chem, 1995).

The compounds below were run against T1, Endothelin-1 receptor (Rattus norvegicus, UniProt P26684) (assay: Inhibition of [125I]endothelin-l binding to endothelin A receptor of rat thoracic aorta smooth muscle cells).
T1 sequence (P26684 whole entry): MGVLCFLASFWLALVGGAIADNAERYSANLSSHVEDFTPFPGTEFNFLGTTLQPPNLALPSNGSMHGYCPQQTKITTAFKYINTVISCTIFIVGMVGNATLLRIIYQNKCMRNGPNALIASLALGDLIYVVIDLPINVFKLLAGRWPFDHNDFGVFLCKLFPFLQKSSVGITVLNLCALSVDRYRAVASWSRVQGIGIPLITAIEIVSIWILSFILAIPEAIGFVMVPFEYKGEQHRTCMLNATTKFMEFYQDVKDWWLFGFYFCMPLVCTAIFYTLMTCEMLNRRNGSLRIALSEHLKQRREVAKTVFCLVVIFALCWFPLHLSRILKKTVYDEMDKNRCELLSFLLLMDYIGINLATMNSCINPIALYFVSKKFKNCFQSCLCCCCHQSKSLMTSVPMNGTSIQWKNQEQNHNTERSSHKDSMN
Type: tissue-based
Outline: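 Membranes from A10 rat thoracic aorta smooth muscle cells (cultured, trypsin-detached, stored at -70 °C, then thawed, homogenized and centrifuged to a membrane pellet). Samples filtered through glass fiber filters and washed, then filter-retained radioactivity counted.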

IC50 [nM] | Structure (SMILES)
24000 | Cc1noc(NS(=O)(=O)c2ccc3c(N)cccc3c2)c1C
15 | Cc1onc(NS(=O)(=O)c2cccc3c(N(C)C)cccc23)c1C
27500 | CC(=O)Nc1cccc2ccc(S(=O)(=O)Nc3onc(C)c3C)cc12
1450 | Cc1noc(NS(=O)(=O)c2cccc3ccc(N)cc23)c1C
3400 | CC(=O)Nc1ccc(S(=O)(=O)Nc2onc(C)c2C)c2ccccc12
3100 | Cc1noc(NS(=O)(=O)c2cccc3ccccc23)c1C
840 | Cc1noc(NS(=O)(=O)c2cccc3cc(N(C)C)ccc23)c1C
1300 | CC(=O)Nc1ccc2c(S(=O)(=O)Nc3onc(C)c3C)cccc2c1
53000 | Cc1cc(NS(=O)(=O)c2ccc(O)cc2)no1
10000 | Cc1noc(NS(=O)(=O)c2ccc3ccc(N)cc3c2)c1C
2400 | Cc1noc(NS(=O)(=O)c2cccc3cc(N)ccc23)c1C
1400 | Cc1noc(NS(=O)(=O)c2ccc3ccc(N(C)C)cc3c2)c1C
4 | Cc1noc(NS(=O)(=O)c2cccc3c(N(C)C(C)C)cccc23)c1C
9800 | Cc1noc(NS(=O)(=O)c2ccc3cccc(N)c3c2)c1C
3500 | Cc1noc(NS(=O)(=O)c2ccc(N)c3ccccc23)c1C
1300 | Cc1noc(NS(=O)(=O)c2cccc(N)c2)c1C
5600 | Cc1noc(NS(=O)(=O)c2cccc3ccc(N(C)C)cc23)c1C
42000 | CC(=O)Nc1ccc2ccc(S(=O)(=O)Nc3onc(C)c3C)cc2c1
31500 | Cc1noc(NS(=O)(=O)c2ccc3cccc(N(C)C)c3c2)c1C
600 | Cc1noc(NS(=O)(=O)c2ccc3cc(N)ccc3c2)c1C
5000 | CCNc1ccc(S(=O)(=O)Nc2onc(C)c2C)cc1
84000 | Cc1noc(NS(=O)(=O)c2ccc(N(C)C)cc2)c1C
16 | CC(=O)Nc1cccc2c(S(=O)(=O)Nc3noc(C)c3C)cccc12
510 | Cc1onc(NS(=O)(=O)c2ccc(N)cc2)c1Br
5 | Cc1noc(NS(=O)(=O)c2cccc3c(NC(C)C)cccc23)c1C
3800 | CC(=O)Nc1ccc2cc(S(=O)(=O)Nc3onc(C)c3C)ccc2c1
15 | Cc1noc(NS(=O)(=O)c2cccc3c(N(C)C)cccc23)c1C [BMS-182874]
260 | Cc1onc(NS(=O)(=O)c2ccc(N)cc2)c1C [SULFATROXAZOLE]
